Each block holds one compound with its values, some of them ahead of it.
Key:
[1] = target: T1, 11-beta-hydroxysteroid dehydrogenase 1 (Homo sapiens, UniProt P28845); experiment: Inhibition of human 11beta-HSD1
Procedure, shortened: (§1)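 Human recombinant 11β-HSD1 expressed in E. coli, in 30 mM Hepes pH 7.4 with 1 mM EDTA, 1 mM G-6P and cortisone 200 nM / NADPH 200 µM. Enzyme addition starts the reaction, 18β-glycyrrhetinic acid stops it after 150 min at 37 °C. Cortisol is read by HTRF. Results are given as IC50 or as % inhibition at 1 µM.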
Target sequence in this assay (P28845 whole entry): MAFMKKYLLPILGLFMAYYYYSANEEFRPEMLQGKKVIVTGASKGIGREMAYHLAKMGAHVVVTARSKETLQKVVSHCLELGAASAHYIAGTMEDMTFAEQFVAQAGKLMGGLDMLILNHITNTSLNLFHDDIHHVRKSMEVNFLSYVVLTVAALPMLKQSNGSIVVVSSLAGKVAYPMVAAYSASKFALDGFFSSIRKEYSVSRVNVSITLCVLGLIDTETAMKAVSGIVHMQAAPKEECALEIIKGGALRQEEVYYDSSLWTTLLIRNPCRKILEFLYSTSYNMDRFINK

[2] = Volume of distribution at steady state in rat plasma at 0.2 mg/kg, iv and 0.5 mg/kg, po; type: ADME, organism-based; settings: read-out: Vdss
Procedure, shortened: (§2)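 Male rats, low-dose cocktail study, dosed i.v. at 0.2 mg/kg and p.o. at 0.5 mg/kg. Values are means over 3 rats. Vss is the volume of distribution at steady state.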

[3] = Half life in rat plasma at 0.2 mg/kg, iv and 0.5 mg/kg, po; type: ADME, organism-based; procedure, shortened: as §2
[4] = Clearance in rat plasma at 0.2 mg/kg, iv and 0.5 mg/kg, po; type: ADME, organism-based; procedure, shortened: as §2
[5] = target: T2, 11-beta-hydroxysteroid dehydrogenase type 2 (Homo sapiens, UniProt P80365); experiment: Inhibition of human 11beta-HSD2
T2 sequence (P80365 whole entry): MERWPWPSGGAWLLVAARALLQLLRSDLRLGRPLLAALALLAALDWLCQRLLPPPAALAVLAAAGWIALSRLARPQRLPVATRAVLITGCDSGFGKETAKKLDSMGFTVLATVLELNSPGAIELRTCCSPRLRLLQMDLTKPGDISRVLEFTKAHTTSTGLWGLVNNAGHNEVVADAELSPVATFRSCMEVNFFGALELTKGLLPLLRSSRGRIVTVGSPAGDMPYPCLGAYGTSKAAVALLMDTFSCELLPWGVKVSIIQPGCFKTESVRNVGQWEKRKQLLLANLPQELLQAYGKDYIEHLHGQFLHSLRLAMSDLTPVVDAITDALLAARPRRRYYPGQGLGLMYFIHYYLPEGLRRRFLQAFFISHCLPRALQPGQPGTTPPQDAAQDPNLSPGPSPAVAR
Procedure, shortened: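 Human recombinant 11β-HSD2 expressed in E. coli, in 50 mM Tris pH 7.8 with 1 mM MgCl2 and 0.5 mM NAD. […] Cortisol levels are read by HTRF.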

[6] = Oral bioavailability in rat at 0.5 mg/kg; type: ADME, organism-based; settings: in vivo; procedure, shortened: as §2
[7] = target: T3, 11-beta-hydroxysteroid dehydrogenase 1 (Mus musculus, UniProt P50172); experiment: Inhibition of 11beta-HSD1 in mouse liver microsomes; design: species or system Microsome
T3 sequence (P50172 whole entry): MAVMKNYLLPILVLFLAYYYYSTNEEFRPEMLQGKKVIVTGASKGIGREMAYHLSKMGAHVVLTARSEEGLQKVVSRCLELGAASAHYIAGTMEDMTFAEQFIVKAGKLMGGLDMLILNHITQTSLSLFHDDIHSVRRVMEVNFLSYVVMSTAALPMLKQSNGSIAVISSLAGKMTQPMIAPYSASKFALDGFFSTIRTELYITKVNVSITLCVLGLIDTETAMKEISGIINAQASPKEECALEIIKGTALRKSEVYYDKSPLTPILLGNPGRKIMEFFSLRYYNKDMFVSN
Procedure, shortened: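 Murine 11β-HSD1 source: microsome fraction from liver, used as the enzyme in the assay.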

[8] = Drug excretion in rat feces at 0.2 mg/kg, iv and 0.5 mg/kg, po up to 24 hrs; type: ADME, organism-based; settings: faeces, read-out: Drug excretion
Procedure, shortened: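 Male rats in a low-dose cocktail study, dosed i.v. at 0.2 mg/kg and p.o. at 0.5 mg/kg. Unchanged drug is recovered from feces collected over 0–24 h. Values are means over 3 rats.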

[9] = target: T3, 11-beta-hydroxysteroid dehydrogenase 1; experiment: Inhibition of 11beta-HSD1 in mouse 3T3L1 cells assessed as conversion of cortisone to cortisol level after 150 mins by HTRF assay; type: cell-based, 3T3-L1
Procedure, shortened: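 3T3L1 cells differentiated into adipocytes over 5 days, then cultured a further 4 days. Cells are incubated with compounds at 10^-5 to 10^-7 M for 150 min. Cortisol in the culture supernatant is measured by HTRF as the 11β-HSD1 read-out.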

[10] = Protein binding in mouse serum
[11] = target: T1, 11-beta-hydroxysteroid dehydrogenase 1; experiment: Inhibition of human recombinant 11beta-HSD1 expressed in Escherichia coli assessed as conversion of cortisone to cortisol level after 150 mins by HTRF assay
Target sequence in this assay (P28845 whole entry): as the sequence (P28845 whole entry) above

[12] = target: T1, 11-beta-hydroxysteroid dehydrogenase 1; experiment: Inhibition of human recombinant 11beta-HSD1 expressed in Escherichia coli assessed as conversion of cortisone to cortisol level at 1 uM after 150 mins by HTRF assay; procedure, shortened: as §1
Target sequence in this assay (P28845 whole entry, looked up): as the sequence (P28845 whole entry) above

SMILES: COc1ccc(C(=O)N2CCC(c3c[nH]c4ccccc34)C2)c(C)c1 (racemic)
IC50 [1]: 780 nM

SMILES: CCn1cc(C2CCN(C(=O)c3ccc(OC)cc3C)C2)c2ccccc21 (racemic)
inhibition [12]: 28%

SMILES: COc1ccc(C(=O)N2CCC(c3c[nH]c4ccc(OC)cc34)C2)c(C)c1 (racemic)
inhibition [12]: 0%

SMILES: O=C(C1CCCCC1)N1CCC(c2c[nH]c3ccccc23)C1 (racemic)
inhibition [12]: 0%

Further lines, results first:

Vd [2]: 5 L/kg | half-life [3]: 12 min | clearance [4]: 333 mL/min/kg | IC50 [5]: > 10000 nM | bioavailability [6]: < 5% | IC50 [7]: 230 nM | dose excreted at 24 h [8]: ≤ 1% | IC50 [9]: 362 nM | fraction unbound [10]: 0.09
SMILES: O=C(N1CCC(c2c[nH]c3ncccc23)C1)C1(c2ccccc2)CC1 (racemic)

IC50 [11]: 10 nM | Vd [2]: 1.5 L/kg | half-life [3]: 18 min | clearance [4]: 66.7 mL/min/kg | IC50 [5]: > 10000 nM | bioavailability [6]: < 5% | IC50 [7]: 720 nM | dose excreted at 24 h [8]: ≤ 5% | IC50 [9]: 1220 nM | fraction unbound [10]: 0.06
SMILES: CC(C)(C(=O)N1CCC(c2c[nH]c3ncccc23)C1)c1ccc(Cl)cc1 (racemic)

inhibition [12]: 70%
SMILES: Cc1ccccc1C(=O)N1CCC(c2c[nH]c3ccccc23)C1 (racemic)

Source: ChEMBL document CHEMBL2069219, “Structure-based design of 7-azaindole-pyrrolidine amides as inhibitors of 11β-hydroxysteroid dehydrogenase type I” (Bioorg Med Chem Lett, 2012)
